“And” between values parts separate entries of the source, which are not always exact repeats. Equal values may be shown once. Read-outs that look alike come from different tables or passages of the source. Blank lines part the entries; values can stand above or below the compound they belong to.
Assays:
[1] = cited from earlier work
[2] = dog; cited from earlier work
[3] = Clearance predicted for the mouse by body surface area scaling; details: body surface area scaling from dog and rat
[4] = test system: high-grade gliomas; details: in combination with bevacizumab, twelve patients; cited from earlier work
[5] = Plasma and brain pharmacokinetics of panobinostat in CD-1 female mice; assay type: in vivo
How it was run: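 Single tail-vein dose of 15 mg/kg (3 mg/mL in PBS with 20% DMSO and 20% PEG-400) given to 12 mice, with 3 killed at each of 1, 2, 4 and 7 h. Heparinized plasma and brains frozen at −80 °C. LC–MS with internal standard, using 9-point 1–500 ng/mL calibration fitted by 1/x2 regression. Cmax taken as highest observed concentration, AUC1–7 by trapezoidal rule, and clearance from a […] model.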

[6] = cited from earlier work; remark: listed apart in the source
[7] = rat; cited from earlier work
[8] = test system: refractory solid tumors; details: 9 pediatric patients; cited from earlier work
[9] = cited from earlier work; remark: listed apart in the source
[10] = Protein binding in murine plasma; assay type: in vitro ADME; details: murine plasma compartment
[11] = IP and IV administration; cited from earlier work
[12] = murine plasma; cited from earlier work
[13] = human plasma; cited from earlier work
[14] = test system: human DIPG cell lines; details: cited from earlier work
[15] = test system: P-gp; details: cited from earlier work
[16] = test system: DIPG cultures; details: cited from earlier work
[17] = parameters: species or system human
[18] = cited from earlier work; remark: listed apart in the source
[19] = female, CD-1, mouse, brain, intravenous, 15 mg/kg
[20] = female, CD-1, mouse, brain, iv, 15 mg/kg
[21] = female, CD-1, mouse, brain/plasma, iv, 15 mg/kg
[22] = female, CD-1, mouse, plasma, intravenous, 15 mg/kg
[23] = female, CD-1, mouse, plasma, iv, 15 mg/kg
[24] = intraperitoneal injection, single time-point 4 h

Compound: Cc1nc(Nc2ncc(C(=O)Nc3c(C)cccc3Cl)s2)cc(N2CCN(CCO)CC2)n1 [dasatinib]
concentrations in the brain after inhibition of P-gp with everolimus [1]: increased concentrations

clearance predicted in the mouse [3]: 918 mL/min/kg
AUC1–7 for brain ([5]; 15 mg/kg IV, mice, trapezoidal rule, 1 h to 7 h): 250 ng·h/g
concentration at 1 h [5, 19]: 60.5 ng/g and 63.2 ng/mL and 181 nM
concentration at 2 h [5, 19]: 42.9 ± 5.4 ng/g
concentration at 4 h [5, 19]: 33.2 ± 6.1 ng/g
concentration at 7 h [5, 19]: 28.1 ng/g and 29.4 ng/mL and 84.1 nM
Cmax [5, 20]: 72.4 ng/g
Vd [5, 20]: 49.8 L/kg
Kp [5, 21]: 2.63
Kp at 1 h [5, 21]: 2.22
Kp at 2 h [5, 21]: 5.67
Kp at 4 h [5, 21]: 22.4
Kp at 7 h [5, 21]: 12.1
Vd [5, 22]: 53.8 L/kg
clearance [5, 22]: 967 mL/min/kg
concentration at 1 h [5, 22]: 27.3 ± 2.5 ng/mL
concentration at 2 h [5, 22]: 7.56 ± 1.8 ng/mL
concentration at 4 h [5, 22]: 1.48 ± 0.56 ng/mL
concentration at 7 h [5, 22]: 2.33 ± 1.18 ng/mL
AUC [5, 23]: 95 ng·h/mL
Cmax [5, 23]: 132 ng/mL
Vd [5, 23]: 140 L/kg
clearance [5, 23]: 1360 mL/min/kg
drug unbound in plasma [10]: 40%
expected human brain nanomolar concentration ([17]; corresponding to 45.95 ng/g): approximately 142.2 nM
expected human brain concentration ([17]; pediatric Cmax 20.7 ng/mL x brain to plasma ratio 2.22): approximately 45.95 ng/g
Compound: Cc1[nH]c2ccccc2c1CCNCc1ccc(/C=C/C(=O)NO)cc1 [panobinostat, 2-hydroxypropanoic acid, compound with 2-(E)-Nhydroxy-3-[4-[[[2-(2-methyl-1H-indol-3-yl)ethyl]amino]methyl]phenyl]-2-propenamide]
volume of distribution [2]: 42 L/kg
median progression free survival (PFS) [4]: 4.3 months
patients achieving a partial response [4]: Three
patients with stable disease [4]: 6 patients
brainstem concentration relative to cerebral cortex (times) [6]: more than 7
concentration in brainstem tumor tissue [6, 24]: 550 ± 51 nM
concentration in cerebral cortex [6, 24]: 70 ± 10 nM
volume of distribution [7]: 40.2 L/kg
objective response [8]: No patient had an objective response
patients with stable disease [8]: 3 patients
tolerability [8]: acceptable tolerability
BCS class [9]: Class II
permeability (BCS) [9]: high permeability
solubility (BCS) [9]: low solubility
concentrations in xenograft, intestine, bladder, and heart tissue versus plasma [11]: higher concentrations
protein binding [12]: approximately 60%
protein binding [13]: 75–90%
IC50 ([14]; prior DIPG models): 28.3 nM
IC50 ([14]; range in human DIPG cell lines): 12.1 to 28.3 nM
P-gp substrate status [15]: substrate of P-gp
DIPG cultures demonstrating sensitivity [16]: 12 of the 16
brain penetration in clinical reports [18]: minimal to no brain penetration
concentrations in the CSF ([18]; prior studies): negligible concentrations

Compound: COc1cc2c(Nc3ccc(Br)cc3F)ncnc2cc1OCC1CCN(C)CC1 [vandetanib]
concentrations in the brain after inhibition of P-gp with everolimus [1]: increased concentrations
